Experiments:
[1] = Intrinsic clearance in rat hepatic microsomes; assay type: in vitro ADME
[2] = Plasma protein binding by equilibrium dialysis, human; assay type: in vitro ADME; conditions: free fraction
[3] = Plasma protein binding by equilibrium dialysis, rat; assay type: in vitro ADME; conditions: free fraction
[4] = tested on: 68 GPCR's, ion channels and transporters; assay: EuroFin's Lead Profiling Screen binding assay panel; conditions: 10 μM
[5] = Intrinsic clearance in human hepatic microsomes; assay type: in vitro ADME
[6] = biological target: T1, MrgX1 (Homo sapiens, UniProt Q96LB2); assay: Ca2+ imaging assay on MrgX1-expressing HEK293 cells; assay type: cell-based
Outline: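 Ca2+ imaging in HEK293 cells expressing MrgX1, read as relative fluorescence units. Test compound was titrated alone and with a submaximal BAM8-22 level (10 nM). EC50 came from dose-response curve fitting and was not determined when Emax was <50%. Emax is given as % of a reference analogue. Three repeat experiments, mean±SEM.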

[7] = biological target: T1, MrgX1; assay: HTS triple addition screen for MrgX1 positive allosteric modulators; assay type: cell-based; conditions: read-out: MrgX1 EC50; HTS screen value; HEK293 cell line stably expressing MrgX1

T1 sequence (Q96LB2 whole entry): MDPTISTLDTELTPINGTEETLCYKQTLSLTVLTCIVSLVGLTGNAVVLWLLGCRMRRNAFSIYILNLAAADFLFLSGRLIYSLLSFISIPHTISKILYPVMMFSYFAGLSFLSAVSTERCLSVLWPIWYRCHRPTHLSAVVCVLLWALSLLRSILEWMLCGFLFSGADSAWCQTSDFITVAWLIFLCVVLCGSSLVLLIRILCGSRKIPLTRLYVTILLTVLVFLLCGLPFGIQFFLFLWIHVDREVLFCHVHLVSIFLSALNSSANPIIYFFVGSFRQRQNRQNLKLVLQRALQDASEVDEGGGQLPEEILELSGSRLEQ

CCOc1ccccc1NC(=O)c1ccccc1NS(=O)(=O)C1CC1 [4l, 2-(cyclopropanesulfonamido)-N-(2-ethoxyphenyl)benzamide]
Rat CLHEP, Microsome Predicted Hepatic Clearance [1]: 65.7 mL/min/kg | Human PPB, Percent Free Compound in Plasma [2]: 0.4% | Rat PPB, Percent Free Compound in Plasma [3]: 1.7% | Inhibition of radio ligand binding >50% in panel of 68 targets [4]: did not inhibit 67 of the 68 targets | Human CLHEP, Microsome Predicted Hepatic Clearance [5]: 15.7 mL/min/kg | Activation of MrgX1 (agonistic activity) ([6]; in the absence of BAM8-22): does not activate MrgX1 | Effect on the EMax of BAM8-22 ([6]; maximum concentration of BAM8-22 used): does not affect the EMax of BAM8-22 | Emax as % of standard compound (4i) ([6]; normalized to the positive control (4i, 100%)): 195 ± 8% | EC50 ([6]; read-out: MrgX1 EC50, Table 3, alkylsulfonamides, in presence of BAM8-22): 190 ± 60 nM

CSc1ccccc1NC(=O)c1ccccc1N(C)S(C)(=O)=O [SID 4262381]
EC50 [7]: 329 nM

CCOc1ccccc1NC(=O)c1ccccc1NS(C)(=O)=O [SID 4258711]
EC50 [7]: 96 nM

H-VGRPEWWMDYQKRYG-OH [BAM8-22, reference compound]
EC50 ([6]; EC50 of BAM8-22 on MrgX1, with ML382): 2.9 nM | EC50 ([6]; EC50 of BAM8-22 on MrgX1, without ML382): 18.7 nM
